Experimental data as given in ChEMBL document CHEMBL2016516, “Design, synthesis and biological evaluation of novel chalcone derivatives as antitubulin agents” (Bioorg Med Chem, 2012).
Converted amounts (≈) assume the structure as drawn.

How the values were obtained:
MCF7 [1] = assay: Antiproliferative activity against human MCF7 cells after 48 hrs by MTT assay; type: functional, cell-based; details: MCF7, 48 h
How it was run: (§1)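 Cells grown to log phase in RPMI 1640 with 10% FBS, diluted to 2 × 10⁴ cells/mL and seeded, then incubated 24 h at 37 °C, 5% CO₂ before treatment. Samples at pre-set concentrations were added in six wells, with colchicine and CA-4 as references. After 48 h, MTT in PBS was added for 4 h, followed by extraction solution (10% SDS).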

A549 = assay: Antiproliferative activity against human A549 cells after 48 hrs by MTT assay; type: functional, cell-based; details: A549, 48 h; how it was run: as §1
[2] = Inhibition of bovine tubulin polymerization after 20 mins by spectrophotometry; set-up: species or system Bos taurus
How it was run: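 Tubulin was purified from bovine brain. Varying compound concentrations were preincubated with 10 µM tubulin in glutamate buffer at 30 °C, then cooled to 0 °C. GTP was added and the mixtures were moved to 0 °C cuvettes. They were then warmed to 30 °C in a recording spectrophotometer, with assembly followed turbidimetrically.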

MCF7 [3] = assay: Cell cycle arrest in human MCF7 cells assessed as accumulation in G0/G1 phase at 5 ug/ml after 24 hrs by flow cytometry (reference value: 47.79%); type: functional
MCF7 [4] = assay: Cell cycle arrest in human MCF7 cells assessed as accumulation in S phase at 5 ug/ml after 24 hrs by flow cytometry (reference value: 8.06%); type: functional
MCF7 [5] = assay: Cell cycle arrest in human MCF7 cells assessed as accumulation in G2/M phase at 5 ug/ml after 24 hrs by flow cytometry (reference value: 12.99%); type: functional

O=C(/C=C/c1cc(Cl)cc(Cl)c1Oc1c([N+](=O)[O-])cc(C(F)(F)F)cc1[N+](=O)[O-])c1ccc(Br)cc1
IC50 (MCF7 [1]): 2.6 µg/mL (≈ 4.29 µM) | IC50 (A549): 14.5 µg/mL (≈ 23.9 µM) | IC50 [2]: 9.46 µg/mL (≈ 15.6 µM)

COc1ccc(C(=O)/C=C/c2cc(Br)cc(Br)c2Oc2c([N+](=O)[O-])cc(C(F)(F)F)cc2[N+](=O)[O-])cc1
IC50 (MCF7 [1]): 3.53 µg/mL (≈ 5.46 µM) | IC50 (A549): 13.2 µg/mL (≈ 20.4 µM) | IC50 [2]: 6.02 µg/mL (≈ 9.32 µM)

Cc1ccc(C(=O)/C=C/c2cc(Br)cc(Br)c2Oc2c([N+](=O)[O-])cc(C(F)(F)F)cc2[N+](=O)[O-])cc1
IC50 (MCF7 [1]): 1.44 µg/mL (≈ 2.29 µM) | IC50 (A549): 10.1 µg/mL (≈ 16.1 µM) | IC50 [2]: 5.68 µg/mL (≈ 9.01 µM)

O=C(/C=C/c1cc(Cl)cc(Cl)c1Oc1c([N+](=O)[O-])cc(C(F)(F)F)cc1[N+](=O)[O-])c1ccc(F)cc1
IC50 (MCF7 [1]): 5.02 µg/mL (≈ 9.21 µM) | IC50 (A549): 29.3 µg/mL (≈ 53.8 µM) | IC50 [2]: 9.62 µg/mL (≈ 17.6 µM)

O=C(/C=C/c1cc(Br)cc(Br)c1Oc1c([N+](=O)[O-])cc(C(F)(F)F)cc1[N+](=O)[O-])c1ccc(F)cc1
IC50 (MCF7 [1]): 8.06 µg/mL (≈ 12.7 µM) | IC50 (A549): 120 µg/mL (≈ 190 µM) | IC50 [2]: 15.31 µg/mL (≈ 24.1 µM)

O=C(/C=C/c1cc(Br)ccc1Oc1c([N+](=O)[O-])cc(C(F)(F)F)cc1[N+](=O)[O-])c1ccc(Br)cc1
IC50 (MCF7 [1]): 2.17 µg/mL (≈ 3.52 µM) | IC50 (A549): 13.7 µg/mL (≈ 22.3 µM) | IC50 [2]: 6.25 µg/mL (≈ 10.1 µM)

O=C(/C=C/c1cc(Br)ccc1Oc1c([N+](=O)[O-])cc(C(F)(F)F)cc1[N+](=O)[O-])c1ccc(F)cc1
IC50 (MCF7 [1]): 6.01 µg/mL (≈ 10.8 µM) | IC50 (A549): 26.3 µg/mL (≈ 47.4 µM) | IC50 [2]: 12.31 µg/mL (≈ 22.2 µM)

Cc1ccc(C(=O)/C=C/c2cc(Cl)ccc2Oc2c([N+](=O)[O-])cc(C(F)(F)F)cc2[N+](=O)[O-])cc1
IC50 (MCF7 [1]): 0.03 µg/mL (≈ 0.0592 µM) | IC50 (A549): 0.95 µg/mL (≈ 1.87 µM) | IC50 [2]: 1.42 µg/mL (≈ 2.8 µM) | Activity (MCF7 [3]): 2.36% | Activity (MCF7 [4]): 1.55% | Activity (MCF7 [5]): 67.93%

O=C(/C=C/c1cc(Br)ccc1Oc1c([N+](=O)[O-])cc(C(F)(F)F)cc1[N+](=O)[O-])c1ccc(Cl)cc1
IC50 (MCF7 [1]): 4.74 µg/mL (≈ 8.29 µM) | IC50 (A549): 16.5 µg/mL (≈ 28.9 µM) | IC50 [2]: 7.14 µg/mL (≈ 12.5 µM)

O=C(/C=C/c1cc(Cl)cc(Cl)c1Oc1c([N+](=O)[O-])cc(C(F)(F)F)cc1[N+](=O)[O-])c1ccc(Cl)cc1
IC50 (MCF7 [1]): 4.54 µg/mL (≈ 8.08 µM) | IC50 (A549): 17.2 µg/mL (≈ 30.7 µM) | IC50 [2]: 6.34 µg/mL (≈ 11.3 µM)

COc1ccc(C(=O)/C=C/c2cc(Cl)ccc2Oc2c([N+](=O)[O-])cc(C(F)(F)F)cc2[N+](=O)[O-])cc1
IC50 (MCF7 [1]): 1.83 µg/mL (≈ 3.5 µM) | IC50 (A549): 11.5 µg/mL (≈ 22 µM) | IC50 [2]: 4.83 µg/mL (≈ 9.24 µM)

COc1ccc(/C=C\c2cc(OC)c(OC)c(OC)c2)cc1O [COMBRETASTATIN A4]
IC50 (MCF7 [1]): 0.43 µg/mL (≈ 1.36 µM) | IC50 (A549): 0.53 µg/mL (≈ 1.68 µM) | IC50 [2]: 0.81 µg/mL (≈ 2.56 µM)

O=C(/C=C/c1cc(Cl)ccc1Oc1c([N+](=O)[O-])cc(C(F)(F)F)cc1[N+](=O)[O-])c1ccc(Br)cc1
IC50 (MCF7 [1]): 1.41 µg/mL (≈ 2.47 µM) | IC50 (A549): 10.9 µg/mL (≈ 19 µM) | IC50 [2]: 4.62 µg/mL (≈ 8.08 µM)

Cc1ccc(C(=O)/C=C/c2cc(Cl)cc(Cl)c2Oc2c([N+](=O)[O-])cc(C(F)(F)F)cc2[N+](=O)[O-])cc1
IC50 (MCF7 [1]): 0.7 µg/mL (≈ 1.29 µM) | IC50 (A549): 10 µg/mL (≈ 18.6 µM) | IC50 [2]: 4.87 µg/mL (≈ 9 µM)

O=C(/C=C/c1cc(Br)cc(Br)c1Oc1c([N+](=O)[O-])cc(C(F)(F)F)cc1[N+](=O)[O-])c1ccc(Cl)cc1
IC50 (MCF7 [1]): 6.76 µg/mL (≈ 10.4 µM) | IC50 (A549): 19.4 µg/mL (≈ 29.9 µM) | IC50 [2]: 12.6 µg/mL (≈ 19.4 µM)

O=C(/C=C/c1cc(Br)cc(Br)c1Oc1c([N+](=O)[O-])cc(C(F)(F)F)cc1[N+](=O)[O-])c1ccc(Br)cc1
IC50 (MCF7 [1]): 2.87 µg/mL (≈ 4.13 µM) | IC50 (A549): 16.8 µg/mL (≈ 24.2 µM) | IC50 [2]: 10.01 µg/mL (≈ 14.4 µM)

Cc1ccc(C(=O)/C=C/c2cc(Br)ccc2Oc2c([N+](=O)[O-])cc(C(F)(F)F)cc2[N+](=O)[O-])cc1
IC50 (MCF7 [1]): 0.55 µg/mL (≈ 0.998 µM) | IC50 (A549): 6.85 µg/mL (≈ 12.4 µM) | IC50 [2]: 6.41 µg/mL (≈ 11.6 µM)

COc1ccc(C(=O)/C=C/c2cc(Br)ccc2Oc2c([N+](=O)[O-])cc(C(F)(F)F)cc2[N+](=O)[O-])cc1
IC50 (MCF7 [1]): 2.32 µg/mL (≈ 4.09 µM) | IC50 (A549): 12.6 µg/mL (≈ 22.3 µM) | IC50 [2]: 4.08 µg/mL (≈ 7.19 µM)

COc1cc2c(c(OC)c1OC)-c1ccc(OC)c(=O)cc1[C@@H](NC(C)=O)CC2 [COLCHICINE]
IC50 (MCF7 [1]): 0.51 µg/mL (≈ 1.28 µM) | IC50 (A549): 0.74 µg/mL (≈ 1.85 µM) | IC50 [2]: 1.7 µg/mL (≈ 4.26 µM) | Activity (MCF7 [3]): 1.96% | Activity (MCF7 [4]): 1.34% | Activity (MCF7 [5]): 78.1%

O=C(/C=C/c1cc(Cl)ccc1Oc1c([N+](=O)[O-])cc(C(F)(F)F)cc1[N+](=O)[O-])c1ccc(F)cc1
IC50 (MCF7 [1]): 5.17 µg/mL (≈ 10.1 µM) | IC50 (A549): 23.8 µg/mL (≈ 46.6 µM) | IC50 [2]: 11.66 µg/mL (≈ 22.8 µM)

O=C(/C=C/c1cc(Cl)ccc1Oc1c([N+](=O)[O-])cc(C(F)(F)F)cc1[N+](=O)[O-])c1ccc(Cl)cc1
IC50 (MCF7 [1]): 3.21 µg/mL (≈ 6.09 µM) | IC50 (A549): 11.7 µg/mL (≈ 22.2 µM) | IC50 [2]: 4.68 µg/mL (≈ 8.88 µM)

COc1ccc(C(=O)/C=C/c2cc(Cl)cc(Cl)c2Oc2c([N+](=O)[O-])cc(C(F)(F)F)cc2[N+](=O)[O-])cc1
IC50 (MCF7 [1]): 2.69 µg/mL (≈ 4.83 µM) | IC50 (A549): 12.5 µg/mL (≈ 22.5 µM) | IC50 [2]: 6.56 µg/mL (≈ 11.8 µM)
